Bioassay records from PubChem BioAssay.
A selection: hits, their analogues and other compounds. The true share with any hit is near 2.3%.
TRPC4 PAM: allosterically enhances the mouse TRPC4 cation channel. Q9QUQ5. HEK293 TRPC4beta/mu-opioid, DAMGO EC20, Fluo-4 Ca2+ flux; stronger effect = higher value. B-score at 10 µM. 0.42% of 310,000 active. AID 2227;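 active = B-score of calcium response area above 5 SD of library B-scores, with initial fluorescence ratio within 5 SD of library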;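 note: B-score of integrated fluorescence ratio over time as area under calcium response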
Target sequence (Q9QUQ5 whole entry, looked up): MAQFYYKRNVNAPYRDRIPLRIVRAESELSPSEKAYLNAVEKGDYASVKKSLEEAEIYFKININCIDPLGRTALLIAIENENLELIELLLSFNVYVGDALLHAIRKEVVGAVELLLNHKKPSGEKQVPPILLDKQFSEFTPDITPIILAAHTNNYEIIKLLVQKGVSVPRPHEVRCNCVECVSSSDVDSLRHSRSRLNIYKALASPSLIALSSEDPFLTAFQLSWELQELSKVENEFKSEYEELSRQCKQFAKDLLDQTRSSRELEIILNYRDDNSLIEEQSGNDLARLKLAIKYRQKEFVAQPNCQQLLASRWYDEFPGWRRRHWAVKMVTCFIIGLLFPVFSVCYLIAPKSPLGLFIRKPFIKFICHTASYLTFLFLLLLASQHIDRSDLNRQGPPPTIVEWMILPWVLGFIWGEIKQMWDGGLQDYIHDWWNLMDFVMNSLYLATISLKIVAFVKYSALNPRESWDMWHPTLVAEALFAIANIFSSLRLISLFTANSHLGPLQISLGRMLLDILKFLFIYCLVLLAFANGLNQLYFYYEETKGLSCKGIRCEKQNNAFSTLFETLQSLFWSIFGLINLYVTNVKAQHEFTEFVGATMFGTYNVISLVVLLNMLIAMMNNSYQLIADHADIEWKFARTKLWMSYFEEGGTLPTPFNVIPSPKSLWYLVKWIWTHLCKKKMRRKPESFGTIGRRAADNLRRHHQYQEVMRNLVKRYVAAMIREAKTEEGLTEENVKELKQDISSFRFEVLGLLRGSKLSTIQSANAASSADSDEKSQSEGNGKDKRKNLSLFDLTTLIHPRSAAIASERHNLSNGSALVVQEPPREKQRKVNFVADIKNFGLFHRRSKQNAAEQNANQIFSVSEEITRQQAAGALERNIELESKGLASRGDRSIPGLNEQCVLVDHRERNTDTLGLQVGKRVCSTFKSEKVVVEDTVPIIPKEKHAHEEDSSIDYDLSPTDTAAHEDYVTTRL
TRPC4 agonist: opens the mouse TRPC4 cation channel | Q9QUQ5 | HEK293 TRPC4beta/mu-opioid, Fluo4 calcium fluorescence; stronger effect = higher value | B-score at 10 µM | 0.49% of 310,000 active;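 active = B-score above 5 SD of library B-scores, and initial fluorescence ratio not above library mean plus 5 SD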;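 note: positive B-score marks a calcium rise read as TRPC4 activation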
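system = HEK293 cells stably co-expressing mouse TRPC4beta and mu-opioid receptor | schedule = Fluo4 dye loading 45 min at room temperature, 110 s recording | measure = B-scored integrated calcium fluorescence ratio | signal = Fluo4 calcium-sensitive dye fluorescence, kinetic, 1 Hz baseline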
TRPC6 inh: blocks the mouse TRPC6 cation channel; Q61143; HEK293-TRPC6, membrane potential dye, ACh-evoked depolarization; stronger effect = lower value; B-score at 10 µM; 1.1% of 310,000 active; AID 2553;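 active = B-score under library mean minus 3 SD, initial fluorescence not abnormally high, positive integrated signal ratio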;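 note: B-score derived from integrated fluorescence ratio over the kinetic read; more negative B-score means stronger inhibition of depolarization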
TRPC6 act: mouse TRPC6 channel activation; Q61143; HEK293-TRPC6 membrane potential dye fluorescence; stronger effect = higher value; B-score at 10 µM; 0.13% of 310,000 active;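 active = B-score of the integrated fluorescence ratio above library mean plus 3 SD, and starting fluorescence ratio within library mean plus 5 SD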;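 note: higher score means more depolarization so channel activation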
TRPC4 block: blocks the mouse TRPC4 cation channel; Q9QUQ5; HEK293 TRPC4beta/mu-opioid, DAMGO-evoked Fluo4 calcium flux; stronger effect = lower value; 0.39% of 300,000 active; B-score at 10 µM;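 active = B-score over 3 SD under the library average, no early fluorescence shift, positive overall ratio signal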
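System: stable TRPC4beta/mu-opioid receptor HEK293 cells; Dosing: single-point compound dosing; Measured by: Fluo4 Ca2+ flux fluorescence; Read-out basis: per-well B score of integrated baseline-normalized Fluo4 ratio.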
TRPC4 sel inh 2: second selectivity test of TRPC6 inhibitors: effect on mouse TRPC4; shares compounds with TRPC6 inh; HEK293 TRPC4/MOR, membrane potential dye fluorescence; channel activated by saturating DAMGO dose; inhibition, % at 10 µM; 42% of 920 active; AID 2776;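 active = compounds whose fluorescence signal differed from control wells by over 3 SD, either direction, in both duplicate plates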
TRPC4 spec: mouse TRPC4 off-target activity of TRPC6 inhibitors; shares compounds with TRPC6 inh; HEK293 TRPC4/mu-opioid, membrane potential fluorescence; activity change, negative = inhibition, % at 10 µM; 61% of 920 active; AID 2777;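 active = rise or fall in signal beyond 3 SD of buffer-only wells in both replicate plates, either sign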;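 note: integrated kinetic ratio of fluorescence range over baseline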
HEK293 MPD ctr 2-1: second check of TRPC6 inhibitor effects in parental HEK293 cells | shares compounds with TRPC6 inh | AID 2779 | 31% of 920 active | signal change vs control, % at 10 µM | parental HEK293 membrane potential dye fluorescence; maximal acetylcholine challenge after compound addition;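 active = membrane potential signal moving either way by over 3 SD of the maximum-effect control, in both duplicate plates, meaning non-specific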
HEK293 MPD ctr-1: checks TRPC6 inhibitor effects in parental HEK293 cells; parental HEK293 membrane potential dye fluorescence; 60% of 920 active; membrane potential signal change, % at 10 µM; shares compounds with TRPC6 inh;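 active = membrane potential signal shifting up or down by more than 3 SD of buffer-only wells, on both duplicate plates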
HEK293 MPD ctr-2: parental HEK293 nonspecific activity of TRPC6 modulators; 51% of 2,400 active; AID 488924; membrane potential signal change, % at 10 µM; membrane potential dye fluorescence; shares compounds with TRPC6 inh;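 active = membrane potential signal moves up or down beyond 5 SD from buffer-only wells, on both duplicate plates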
HEK293 MPD ctr 2-2: second check of TRPC6 modulator effects in parental HEK293 cells; shares compounds with TRPC6 inh; membrane potential dye fluorescence; after compound, maximal acetylcholine stimulation; inhibition, % at 10 µM; 14% of 2,400 active; AID 488926;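 active = membrane potential signal drops by more than 5 SD from the mean control signal, in both duplicate plates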;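 note: plate controls were acetylcholine ECmax control wells for no effect and buffer only wells for full effect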
TRPC4 ctr mod: mouse TRPC4 off-target activity of TRPC6 modulators. 69% of 2,400 active. HEK293 TRPC4/mu-opioid, membrane potential fluorescence. shares compounds with TRPC6 inh. AID 488927. percent change from control (negative = decrease, positive = increase), % at 10 µM;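 active = membrane potential signal moved up or down beyond 5 SD of buffer control wells, in both duplicate plates, actives on both sides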;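 note: plate controls were assay buffer wells for no effect and DAMGO maximal-effect wells for full effect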
TRPC4 ctr inh 2: second selectivity test of TRPC6 modulators against mouse TRPC4; shares compounds with TRPC6 inh; AID 488928; HEK293 TRPC4/mu-opioid, membrane potential dye fluorescence; stimulated with maximal-effect DAMGO; inhibition, % at 10 µM; 55% of 2,400 active;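 active = drop in membrane potential signal beyond 5 SD of the control wells in both duplicate plates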;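 note: TRPC4 counter screen for TRPC6 hits run under conditions tuned for TRPC6 not TRPC4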
TRPC6 block conf: mouse TRPC6 inhibitor confirmation; 43% of 3,300 active; inhibition, % at 10 µM; shares compounds with TRPC6 inh; HEK293-TRPC6, membrane potential dye, ACh-evoked depolarization; AID 488960;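 active = fluorescence ratio falls more than 5 SD below the full-stimulation control mean, in both duplicate runs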;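 note: integrated fluorescence ratio of peak minus minimum over baseline after agonist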
TRPC6 act confirm: mouse TRPC6 activator confirmation; activation, % at 10 µM; 11% of 2,800 active; shares compounds with TRPC6 inh; AID 488961; HEK293-TRPC6 membrane potential dye fluorescence, FDSS;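 active = ratio signal rise beyond 5 SD above unstimulated control wells' mean, seen in both duplicate runs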;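 note: plate controls were buffer EC0 wells for no effect and acetylcholine ECmax response for full effect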
Starred values were filed as active, the others as inactive; i = inactive; nt = no result given; + = active, no number.

SMILES	TRPC4 PAM	TRPC4 agonist	TRPC6 inh	TRPC6 act	TRPC4 block	HEK293 MPD ctr-2	HEK293 MPD ctr 2-2	TRPC4 ctr mod	TRPC4 ctr inh 2	TRPC6 block conf	TRPC6 act confirm	others
COc1ccccc1C(=O)NCC1CCN(c2ccc(S(=O)(=O)N3CCOCC3)cc2)CC1	i	i	-6.9*	i	i	nt	nt	nt	nt	55%*	i	TRPC4 sel inh 2=i;TRPC4 spec=8.9%*;HEK293 MPD ctr 2-1=10%*;HEK293 MPD ctr-1=5.1%*
NCCCCCc1nnc(SCc2ccccc2Cl)o1	i	i	-6.4*	i	i	i	i	16%*	i	i	nt
O=C(COc1ccccc1)NC1CCCCC1	i	i	i	i	i	nt	nt	nt	nt	nt	nt
CN1CCN(c2ccc(NC(=O)c3sc4ccccc4c3Cl)cc2)CC1	i	i	i	i	i	nt	nt	nt	nt	nt	nt
NCCCCCc1nnc(SCc2ccc(Cl)cc2Cl)o1	i	i	-6.2*	i	i	i	i	14%*	53%*	i	nt
CC(=O)CCCC(NS(=O)(=O)CCC(Cl)(Cl)Cl)c1ccccc1 (centres undefined)	i	i	i	i	i	nt	nt	nt	nt	nt	nt
COc1ccccc1CNC(=O)COC(=O)c1cc([N+](=O)[O-])ccc1N1CCOCC1	i	i	-5.1*	i	i	i	i	14%*	i	i	nt
NCCNC[C@@H]1COC2(CCCCCCCCCCC2)O1	i	i	-6.9*	i	i	nt	nt	nt	nt	62%*	i	TRPC4 sel inh 2=33%*;TRPC4 spec=1.8%*;HEK293 MPD ctr 2-1=i;HEK293 MPD ctr-1=7.8%*
Cc1ccc(OC(=O)CCC(=O)Nc2ccc(S(=O)(=O)Nc3cc(C)on3)cc2)cc1	i	i	i	i	i	nt	nt	nt	nt	nt	nt
Cc1ccc(-c2nn3c(C)nnc3s2)cc1NC(=O)c1cccnc1	i	i	-9.7*	i	i	-244%*	i	-43%*	40%*	i	i
CCNc1nc(N2CCCCC2)nc(-n2nnc(C(=O)OCC)c2C)n1	i	i	i	12*	i	i	i	112%*	80%*	i	68%*
Cc1ccc2nc(C)c3c(c2c1)COC3	i	i	-6.3*	i	i	-165%*	84%*	-27%*	47%*	44%*	i
COc1cccc(-c2nc(C(=O)NCCCN3CCOCC3)cc3c2[nH]c2ccccc23)c1	i	i	-7.3*	i	i	nt	nt	nt	nt	i	i	TRPC4 sel inh 2=i;TRPC4 spec=-10%*;HEK293 MPD ctr 2-1=i;HEK293 MPD ctr-1=-158%*
N#Cc1ccccc1S(=O)(=O)N1CCN(CC(O)c2ccccc2)CC1 (centres undefined)	i	i	i	i	i	nt	nt	nt	nt	nt	nt
COc1ccc(NC(=O)c2ccc3ccccc3c2OC)cc1	i	i	i	i	i	nt	nt	nt	nt	nt	nt
Cc1ccc2c(c1)NC(=O)C(CC(=O)Nc1ccc(CN3CCC(C)CC3)cc1)O2 (centres undefined)	i	i	-8.5*	i	i	nt	nt	nt	nt	79%*	i	TRPC4 sel inh 2=i;TRPC4 spec=i;HEK293 MPD ctr 2-1=-4.5%*;HEK293 MPD ctr-1=i
Cc1ccc(N2CC(C(=O)N3CCOCC3)CC2=O)cc1Cl (centres undefined)	i	i	i	i	i	nt	nt	nt	nt	nt	nt
Cc1nnc(C)c2c(C)n(-c3ccccc3)c(C)c12	i	i	-5*	i	i	-127%*	i	-22%*	50%*	45%*	i
CSc1nc(SCC(N)=O)c2c3c(sc2n1)CN(C)CC3	i	i	-11*	i	i	-210%*	68%*	-38%*	47%*	i	i
O=C(c1cccs1)N1CCN(C23CC4CC(CC(C4)C2)C3)CC1	i	i	-6.3*	i	i	114%*	i	18%*	i	44%*	nt
Cc1ccc2c(c1)N(C(=O)CCC(=O)NCc1ccccc1)CC(C)O2 (centres undefined)	i	i	i	i	i	nt	nt	nt	nt	nt	nt
Cc1ccc(S(=O)(=O)N2CCC(=O)N(CCOC(=O)Nc3ccc(C)c(C)c3)CC2)cc1	i	i	-6.9*	i	i	nt	nt	nt	nt	i	nt	TRPC4 sel inh 2=i;TRPC4 spec=i;HEK293 MPD ctr 2-1=i;HEK293 MPD ctr-1=i
Nc1ccc2oc3ccccc3c2c1	i	i	i	i	i	nt	nt	nt	nt	nt	nt
COc1ccc(OC)c2c(C)cc(C)nc12	i	i	i	i	i	nt	nt	nt	nt	nt	nt
CCOC(=O)c1cnc2ccc(OC)cc2c1Nc1ccc2c(c1)OCCO2	i	i	-7.5*	i	i	nt	nt	nt	nt	i	i	TRPC4 sel inh 2=i;TRPC4 spec=-14%*;HEK293 MPD ctr 2-1=i;HEK293 MPD ctr-1=-292%*
Cc1ccc(C)c(N(C(=O)c2snc(C(N)=O)c2N)C(C(=O)NCC2CCCO2)c2cccs2)c1 (centres undefined)	i	i	i	i	i	nt	nt	nt	nt	nt	nt
CCc1nccn1CCC(=O)N1CCCC(Nc2ccc(F)cc2)C1 (centres undefined)	i	i	-7.6*	i	i	i	i	12%*	i	i	nt
CC(=O)c1ccc(Nc2cc(C)nc3ccccc23)cc1	i	i	-6.9*	i	i	102%*	144%*	i	63%*	84%*	i
